This note sets out measurements from ChEMBL document CHEMBL1124505, “Inhibition of aminopeptidases by peptides containing ketomethylene and hydroxyethylene amide bond replacements” (J Med Chem, 1989).

pIC50, pKi: −log10 of the molar value.

Assay [1] concerns the target T1, Aminopeptidase B (Rattus norvegicus, UniProt O09175).
T1 sequence (O09175 whole entry): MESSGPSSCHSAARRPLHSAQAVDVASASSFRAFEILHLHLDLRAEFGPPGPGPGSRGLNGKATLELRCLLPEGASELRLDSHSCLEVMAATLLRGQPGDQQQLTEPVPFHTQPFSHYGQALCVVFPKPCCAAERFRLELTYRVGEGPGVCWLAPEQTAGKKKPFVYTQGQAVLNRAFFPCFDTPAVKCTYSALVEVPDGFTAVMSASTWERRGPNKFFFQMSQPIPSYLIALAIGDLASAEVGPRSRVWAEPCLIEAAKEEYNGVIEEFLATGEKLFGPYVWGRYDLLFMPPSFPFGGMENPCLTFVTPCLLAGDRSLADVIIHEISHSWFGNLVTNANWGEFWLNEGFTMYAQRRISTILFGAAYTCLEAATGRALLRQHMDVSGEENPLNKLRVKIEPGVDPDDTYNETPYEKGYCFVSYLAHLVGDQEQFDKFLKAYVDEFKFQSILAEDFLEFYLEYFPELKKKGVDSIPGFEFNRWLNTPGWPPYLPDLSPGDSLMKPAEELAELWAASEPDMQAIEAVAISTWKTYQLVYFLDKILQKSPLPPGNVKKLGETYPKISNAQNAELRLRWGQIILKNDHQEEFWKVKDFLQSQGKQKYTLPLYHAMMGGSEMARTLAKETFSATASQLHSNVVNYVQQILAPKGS
Briefly: Competitive inhibition of aminopeptidase B or arginyl aminopeptidase purified from rat liver; Ki value reporting the slope effect(Kis). The procedure, abridged:
(§1)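 Arginyl aminopeptidase purified from rat liver. Substrate L-arginine p-nitroanilide in 0.10 M PIPES, pH 7.0, with 0.20 M NaCl and 1 mM DTT, at 25 °C. Initial velocities read as p-nitroaniline release at 405 nm (E = 9620 L/mol·cm). Slow-binding inhibitors preincubated 15 min with enzyme before substrate was added; others started by adding enzyme.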

The target of assay [2] is T1, Aminopeptidase B. Briefly: Competitive inhibition of aminopeptidase B or arginyl aminopeptidase purified from rat liver. Summed up: as §1
For assay [3], the target named is T1, Aminopeptidase B. Briefly: (§2) Inhibition of aminopeptidase B or arginyl aminopeptidase purified from rat liver. The assay is classed as tissue-based. Summed up:
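Initial rates taken as p-nitroaniline release at 405 nm. Slow-binding inhibitors were preincubated with enzyme 15 min before substrate was added; others were started with enzyme.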

The next assay deals with Pancreatic elastase (Sus scrofa, UniProt P08419+P00772). Briefly: Inhibition of porcine pancreatic elastase. The assay is classed as protein assay.
Assay [4] deals with T1, Aminopeptidase B. Description: Non-competitive inhibition of aminopeptidase B or arginyl aminopeptidase purified from rat liver; Ki value reporting the slope effect(Kis). The procedure, abridged: as §1
Assay [5] deals with T1, Aminopeptidase B. Description: Non-competitive inhibition of aminopeptidase B or arginyl aminopeptidase purified from rat liver; Ki value reporting the Kid. Summed up:
as §1

Assay [6] concerns the target T1, Aminopeptidase B. Description: Non-competitive inhibition of aminopeptidase B or arginyl aminopeptidase purified from rat liver; Ki value reporting the intercept effect(Kii). The procedure, abridged: as §1
For assay [7], the target named is T1, Aminopeptidase B. The assay is described as §2. The procedure, abridged: as §1
A further assay has as its target T2, Renin (Homo sapiens, UniProt P00797).
T2 sequence (P00797 whole entry): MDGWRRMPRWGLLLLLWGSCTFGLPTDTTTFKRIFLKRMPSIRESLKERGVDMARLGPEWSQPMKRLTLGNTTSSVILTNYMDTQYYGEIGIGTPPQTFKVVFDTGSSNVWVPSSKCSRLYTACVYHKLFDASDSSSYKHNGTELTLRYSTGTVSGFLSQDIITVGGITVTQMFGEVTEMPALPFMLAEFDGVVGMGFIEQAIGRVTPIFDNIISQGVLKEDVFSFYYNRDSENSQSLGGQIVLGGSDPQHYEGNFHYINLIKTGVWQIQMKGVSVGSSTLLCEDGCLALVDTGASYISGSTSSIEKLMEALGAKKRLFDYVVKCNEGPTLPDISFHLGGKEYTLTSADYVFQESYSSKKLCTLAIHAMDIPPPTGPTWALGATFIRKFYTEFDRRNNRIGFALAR
Briefly: Inhibition of enzyme renin.

Take `CC(C)C[C@H](N)C(=O)CC(Cc1ccccc1)C(=O)O` (stereo partly specified): the pKi on Aminopeptidase B [1] was 6.77. On the same count and under the same terms, in the case of `CC(C)C[C@@H](N)C(=O)CC(Cc1ccccc1)C(=O)O` (stereo partly specified) it was 6.11; in that of `CC(C)CC(N)C(=O)CC(C)C(=O)O` (stereo unspecified), 3.89. As for `CC(C)CCNC(=O)[C@@H](NC(=O)[C@H](C)CC(=O)[C@@H](N)CC(C)C)C(C)C`, the pIC50 at Aminopeptidase B [2] is < 3.40.

On to `N=C(N)NCCC[C@H](N)C(=O)C[C@@H](Cc1ccc(O)cc1)C(=O)O`, for which the pKi on Aminopeptidase B [3] was 9.08. On to `CC(CC(=O)[C@@H](N)CCCCN)C(=O)O` (stereo partly specified), for which the pKi at Aminopeptidase B [1] was 5.70.

For the compound `NC(N)=NCCC[C@H](N)C(=O)C[C@@H](Cc1ccccc1)C(=O)O`, the pKi at Aminopeptidase B [3] is 8.60. With `COC(=O)CCC(=O)C(C)NC(=O)c1ccccc1` (stereo unspecified), on Pancreatic elastase, the Ki was 4200 µM.

On Aminopeptidase B [1], `CC(C)CCNC(=O)[C@@H](NC(=O)[C@H](CC(=O)[C@@H](N)CC(C)C)Cc1ccccc1)C(C)C` had a pKi of 4.44.

The compound `NCCCC[C@H](N)C(=O)CC(Cc1ccccc1)C(=O)O` (stereo partly specified) gave a pKi at Aminopeptidase B [1] of 8.40. Compared with the last compound, the pKi is 3.96 log units higher.

For `CC(CC(=O)[C@@H](N)CCCCN)C(=O)NC(Cc1ccccc1)C(=O)O` (stereo partly specified), the pKi on Aminopeptidase B [4] is 5.06; on Aminopeptidase B [5] it was 5.55; at Aminopeptidase B [6], 5.70. For the compound `CC(C)CCNC(=O)C(NC(=O)C(Cc1ccccc1)CC(O)C(N)CC(C)C)C(C)C` (stereo unspecified), the pIC50 against Aminopeptidase B [7] was < 3.22. Consider `CC(C)C[C@H](CN[C@H](CC(C)C)C(=O)N[C@H](C(=O)N[C@@H](Cc1ccc(O)cc1)C(=O)O)C(C)C)NC(=O)C(Cc1c[nH]cn1)NC(=O)[C@H](Cc1ccccc1)NC(=O)[C@@H]1CCCN1C(=O)C(N)Cc1c[nH]cn1` (stereo in doubt), for which the pKi on Renin was 6.00.

Turning to `CC(C)C[C@H](NC(=O)[C@@H](O)[C@H](N)Cc1ccccc1)C(=O)O` [UBENIMEX], the pKi on Aminopeptidase B [3] is 7.85.

Usually pKi stands for the negative decadic logarithm of the Ki, by convention in mol/L. As usually defined, the pIC50 is −log10 of the IC50, conventionally taken in molar units. Higher therefore signals a small IC50. The Ki is the equilibrium dissociation constant of an inhibitor or competing ligand from its target.
